Reference: ChEMBL document CHEMBL1154102, “Nucleoside-amino acid conjugates: An alternative route to the design of ribonuclease A inhibitors” (Bioorg Med Chem, 2009)
Calls of active or inactive are those of the source. The rule behind the calls is not given here.

Assays:
[1] = target: T1, Ribonuclease pancreatic (Bos taurus) (UniProt P61823); test: Inhibition of bovine pancreatic RNase A assessed as change in pKa of His-105 by NMR spectroscopy
T1 sequence (whole entry): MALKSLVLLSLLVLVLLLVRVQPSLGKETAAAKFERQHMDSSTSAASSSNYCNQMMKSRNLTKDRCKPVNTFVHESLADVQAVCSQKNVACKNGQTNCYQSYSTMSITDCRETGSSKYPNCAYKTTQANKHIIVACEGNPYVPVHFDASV
Summary of the method: (§1)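 RNase A H/D exchanged in D2O (50 °C, 20 min, lyophilized, three cycles), redissolved in D2O with 0.17 M NaCl and 0.5 mM DSS; ligand:enzyme molar ratio 5:1; pH* 3–8 set with DCl/NaOD, uncorrected. 1H NMR at 400 MHz, 22.5 °C, 100 scans, 2 s acquisition; His C-2 shifts vs DSS fitted to titration equations for pKa; pK2 used.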

[2] = target: T1, Ribonuclease pancreatic (Bos taurus); test: Inhibition of bovine pancreatic RNase A assessed as change in pKa of His-12 by NMR spectroscopy; summary of the method: as §1
[3] = target: T1, Ribonuclease pancreatic (Bos taurus); test: Inhibition of bovine pancreatic RNase A assessed as change in pKa of His-119 by NMR spectroscopy; summary of the method: as §1
Ribonuclease pancreatic = target: T2, Ribonuclease pancreatic (Bos taurus, UniProt P61823); test: Inhibition of bovine pancreatic RNase A by spectrophotometric assay
T2 sequence (P61823 whole entry): T1 sequence (whole entry)

[4] = target: T1, Ribonuclease pancreatic (Bos taurus); test: Inhibition of bovine pancreatic RNase A assessed as tRNA degradation at 0.92 mM after 6 hrs using ethidium bromide staining by agarose gel-based assay
Summary of the method: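 RNase A (0.66 µM stock) preincubated with varying volumes of compound (0.92 mM stock) 6 h at 37 °C. Aliquots mixed with tRNA (5.0 mg/ml) and glycerol/bromophenol blue sample buffer, 30 min further incubation, then run on 1.1% agarose in TAE pH 8.0. Undegraded tRNA seen by ethidium bromide staining under UV.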

[5] = target: T1, Ribonuclease pancreatic (Bos taurus); test: Inhibition of bovine pancreatic RNase A assessed as tRNA degradation at 0.50 mM after 2 hrs by precipitation assay
Summary of the method: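 Bond precipitation method. RNase A with conjugate (1 mM stock) preincubated 2 h at 37 °C; aliquot added to tRNA (5 mg/ml) in Tris-HCl pH 7.5 with 5 mM EDTA and 0.5 mg/ml HSA, 30 min at 25 °C. Quenched with ice-cold 1.14 N perchloric acid/6 mM uranyl acetate, 30 min on ice, centrifuged; supernatant diluted, A260 compared to control.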

[6] = target: T1, Ribonuclease pancreatic (Bos taurus); test: Inhibition of bovine pancreatic RNase A at 5 uM by fluorescence assay
Summary of the method: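 Fluorimetric titration, 1 cm cuvette, excitation 295 nm: 5 µM ligand in 20 mM phosphate pH 7.0 with 50 mM NaCl, RNase A added stepwise to a final 17.5 µM; change in emission intensity followed.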

In the case of `Cc1cn([C@H]2C[C@H](NC(=O)C(N)CC(C)C)[C@@H](CO)O2)c(=O)[nH]c1=O` (stereo not given in full), the Activity [1] is reported as “inactive”, the Activity [2] is reported as “inactive” and the Activity [3] is reported as “inactive”.

`Nc1ccn([C@@H]2O[C@H](CO)[C@@H](O)[C@H]2OP(=O)(O)O)c(=O)n1` showed a Ki (Ribonuclease pancreatic) of 7 µM.

With `Cc1cn([C@H]2C[C@H](NC(=O)C(N)Cc3ccc(O)cc3)[C@@H](CO)O2)c(=O)[nH]c1=O` (stereo not given in full) the Activity [4] was “Active”, the Activity [5] was “Active” and the Ki (Ribonuclease pancreatic) was 451 µM.

For `Cc1cn([C@H]2C[C@H](NC(=O)C(N)Cc3c[nH]c4ccccc34)[C@@H](CO)O2)c(=O)[nH]c1=O` (stereo not given in full), the Activity [4] was “Active”, the Activity [5] was “Active” and the Activity [6] was “Active”.
